{"source": "ChEMBL document CHEMBL4689842", "about": "“EUbOPEN Chemogenomics Library wave 1” (2021)", "type_in_all_cases": "toxicity, cell-based", "key": {"Fibroblast": {"test_system": "Fibroblast", "experiment": "Multiplex assay against human fibroblast", "conditions": "10 µM, compound concentration 10 uM", "how_it_was_run": "(§1)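 With compound added, live cells were imaged on a CQ1 microscope at 37°C and 5% CO2; staining with Hoechst33342, BioTracker Green Microtubule Cytoskeleton Dye, MitoTracker Red and Annexin V Alexa Fluor 680 had been done at seeding. The CellPathfinder machine-learning gating scheme split cells into Hoechst high-intensity objects or normal cells, normal cells into healthy, pyknosed or fragmented nuclei, and pyknosed cells into mitotic or apoptotic. The tubulin, mitochondrial-mass and membrane-permeability phenotypes are per cents of healthy-nucleus cells.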"}, "U2OS": {"test_system": "U2OS", "experiment": "Incucyte cell viability with U2OS", "conditions": "human, 10 µM, compound concentration 10 uM"}, "HEK-293T": {"test_system": "HEK-293T", "experiment": "Multiplex assay against HEK293T", "conditions": "human, 10 µM, compound concentration 10 uM", "how_it_was_run": "as §1"}}, "note": "“And” between values parts separate entries of the source, which are not always exact repeats. Identical values can stand only once. Wherever Growth Rate is given: filed as whole numbers so only -1 and 0 and 1 occur."}
{"smiles": "CCn1c(=O)c(-c2ccc(Cl)cc2Cl)cc2cnc(Nc3ccc(N4CCNCC4)c(F)c3)nc21", "values": [{"measurement": "Population Tubulin-Different-Phenotype (%)", "setting": "Fibroblast; 24 h, replicate 1", "result": "33% and 32%"}, {"measurement": "Total Cell Count", "setting": "Fibroblast; 24 h, replicate 1", "result": "236 and 703 and 456"}, {"measurement": "Population Apoptotic (%)", "setting": "Fibroblast; 24 h, replicate 2", "result": "100% and 71% and 73%"}, {"measurement": "Population Fragmented Nuclei (%)", "setting": "Fibroblast; 24 h, replicate 2", "result": "41% and 62% and 53%"}, {"measurement": "Population Healthy Nuclei (%)", "setting": "Fibroblast; 24 h, replicate 2", "result": "31% and 23% and 24%"}, {"measurement": "Population Hoechst High Intensity Objects (%)", "setting": "Fibroblast; 24 h, replicate 2", "result": "44% and 54% and 74%"}, {"measurement": "Population Normal (%)", "setting": "Fibroblast; 24 h, replicate 2", "result": "55% and 45% and 25%"}, {"measurement": "Population Pyknosed Nuclei (%)", "setting": "Fibroblast; 24 h, replicate 2", "result": "26% and 13% and 22%"}, {"measurement": "Total Cell Count", "setting": "Fibroblast; 24 h, replicate 2", "result": "225 and 111 and 256"}, {"measurement": "Population Apoptotic (%)", "setting": "Fibroblast; 48 h, replicate 1", "result": 35, "unit": "%"}, {"measurement": "Population Fragmented Nuclei (%)", "setting": "Fibroblast; 48 h, replicate 1", "result": 36, "unit": "%"}, {"measurement": "Population Healthy Nuclei (%)", "setting": "Fibroblast; 48 h, replicate 1", "result": 46, "unit": "%"}, {"measurement": "Population Hoechst High Intensity Objects (%)", "setting": "Fibroblast; 48 h, replicate 1", "result": 67, "unit": "%"}, {"measurement": "Population Membrane Permeable-Phenotype (%)", "setting": "Fibroblast; 48 h, replicate 1", "result": 30, "unit": "%"}, {"measurement": "Population Mitochondria Different-Phenotype (%)", "setting": "Fibroblast; 48 h, replicate 1", "result": 15, "unit": "%"}, {"measurement": "Population Mitotic Cells (%)", "setting": "Fibroblast; 48 h, replicate 1", "result": 64, "unit": "%"}, {"measurement": "Population Normal (%)", "setting": "Fibroblast; 48 h, replicate 1", "result": 32, "unit": "%"}, {"measurement": "Population Pyknosed Nuclei (%)", "setting": "Fibroblast; 48 h, replicate 1", "result": 16, "unit": "%"}, {"measurement": "Population Tubulin-Different-Phenotype (%)", "setting": "Fibroblast; 48 h, replicate 1", "result": 15, "unit": "%"}, {"measurement": "Total Cell Count", "setting": "Fibroblast; 48 h, replicate 1", "result": 255}, {"measurement": "Population Apoptotic (%)", "setting": "Fibroblast; 48 h, replicate 2", "result": 71, "unit": "%"}, {"measurement": "Population Fragmented Nuclei (%)", "setting": "Fibroblast; 48 h, replicate 2", "result": 60, "unit": "%"}, {"measurement": "Population Healthy Nuclei (%)", "setting": "Fibroblast; 48 h, replicate 2", "result": 31, "unit": "%"}, {"measurement": "Population Hoechst High Intensity Objects (%)", "setting": "Fibroblast; 48 h, replicate 2", "result": 76, "unit": "%"}, {"measurement": "Population Membrane Permeable-Phenotype (%)", "setting": "Fibroblast; 48 h, replicate 2", "result": 65, "unit": "%"}, {"measurement": "Population Mitochondria Different-Phenotype (%)", "setting": "Fibroblast; 48 h, replicate 2", "result": 7, "unit": "%"}, {"measurement": "Population Mitotic Cells (%)", "setting": "Fibroblast; 48 h, replicate 2", "result": 28, "unit": "%"}, {"measurement": "Population Normal (%)", "setting": "Fibroblast; 48 h, replicate 2", "result": 23, "unit": "%"}, {"measurement": "Population Pyknosed Nuclei (%)", "setting": "Fibroblast; 48 h, replicate 2", "result": 8, "unit": "%"}, {"measurement": "Total Cell Count", "setting": "Fibroblast; 48 h, replicate 2", "result": 348}, {"measurement": "Growth Rate", "setting": "U2OS; 0 h, replicate number 1, timepoint 0 hours", "result": 0}, {"measurement": "Growth Rate", "setting": "U2OS; 6 h, replicate number 1, timepoint 6 hours", "result": 0}, {"measurement": "Growth Rate", "setting": "U2OS; 12 h, replicate number 1, timepoint 12 hours", "result": 0}, {"measurement": "Growth Rate", "setting": "U2OS; 18 h, replicate number 1, timepoint 18 hours", "result": 0}, {"measurement": "Growth Rate", "setting": "U2OS; 24 h, replicate number 1, timepoint 24 hours", "result": 0}, {"measurement": "Population Fragmented Nuclei (%)", "setting": "HEK-293T; 12 h, replicate 1", "result": "32% and 25% and 19%"}, {"measurement": "Population Hoechst High Intensity Objects (%)", "setting": "HEK-293T; 12 h, replicate 1", "result": "51% and 56% and 22%"}, {"measurement": "Population Membrane Permeable-Phenotype (%)", "setting": "HEK-293T; 12 h, replicate 1", "result": "0% and 19% and 5%"}, {"measurement": "Population Normal (%)", "setting": "HEK-293T; 12 h, replicate 1", "result": "48% and 43% and 77%"}, {"measurement": "Population Pyknosed Nuclei (%)", "setting": "HEK-293T; 12 h, replicate 1", "result": "63% and 42% and 26%"}, {"measurement": "Population Tubulin-Different-Phenotype (%)", "setting": "HEK-293T; 12 h, replicate 1", "result": "40% and 64% and 37%"}, {"measurement": "Population Tubulin-Different-Phenotype (%)", "setting": "HEK-293T; 12 h, replicate 2", "result": "85% and 75% and 43%"}, {"measurement": "Population Fragmented Nuclei (%)", "setting": "HEK-293T; 24 h, replicate 1", "result": "38% and 33% and 20%"}, {"measurement": "Population Normal (%)", "setting": "HEK-293T; 24 h, replicate 1", "result": "40% and 41% and 81%"}, {"measurement": "Total Cell Count", "setting": "HEK-293T; 24 h, replicate 1", "result": "280 and 738 and 614"}, {"measurement": "Population Fragmented Nuclei (%)", "setting": "HEK-293T; 24 h, replicate 2", "result": "16% and 32% and 12%"}, {"measurement": "Population Healthy Nuclei (%)", "setting": "HEK-293T; 24 h, replicate 2", "result": "43% and 40% and 83%"}, {"measurement": "Population Normal (%)", "setting": "HEK-293T; 24 h, replicate 2", "result": "39% and 33% and 93%"}, {"measurement": "Population Tubulin-Different-Phenotype (%)", "setting": "HEK-293T; 24 h, replicate 2", "result": "75% and 91% and 46%"}, {"measurement": "Population Apoptotic (%)", "setting": "HEK-293T; 48 h, replicate 1", "result": 75, "unit": "%"}, {"measurement": "Population Fragmented Nuclei (%)", "setting": "HEK-293T; 48 h, replicate 1", "result": 46, "unit": "%"}, {"measurement": "Population Healthy Nuclei (%)", "setting": "HEK-293T; 48 h, replicate 1", "result": 3, "unit": "%"}, {"measurement": "Population Hoechst High Intensity Objects (%)", "setting": "HEK-293T; 48 h, replicate 1", "result": 56, "unit": "%"}, {"measurement": "Population Membrane Permeable-Phenotype (%)", "setting": "HEK-293T; 48 h, replicate 1", "result": 0, "unit": "%"}, {"measurement": "Population Mitochondria Different-Phenotype (%)", "setting": "HEK-293T; 48 h, replicate 1", "result": 25, "unit": "%"}, {"measurement": "Population Mitotic Cells (%)", "setting": "HEK-293T; 48 h, replicate 1", "result": 24, "unit": "%"}, {"measurement": "Population Normal (%)", "setting": "HEK-293T; 48 h, replicate 1", "result": 43, "unit": "%"}, {"measurement": "Population Pyknosed Nuclei (%)", "setting": "HEK-293T; 48 h, replicate 1", "result": 50, "unit": "%"}, {"measurement": "Population Tubulin-Different-Phenotype (%)", "setting": "HEK-293T; 48 h, replicate 1", "result": 0, "unit": "%"}, {"measurement": "Total Cell Count", "setting": "HEK-293T; 48 h, replicate 1", "result": 280}, {"measurement": "Population Apoptotic (%)", "setting": "HEK-293T; 48 h, replicate 2", "result": 100, "unit": "%"}, {"measurement": "Population Fragmented Nuclei (%)", "setting": "HEK-293T; 48 h, replicate 2", "result": 32, "unit": "%"}, {"measurement": "Population Healthy Nuclei (%)", "setting": "HEK-293T; 48 h, replicate 2", "result": 38, "unit": "%"}, {"measurement": "Population Hoechst High Intensity Objects (%)", "setting": "HEK-293T; 48 h, replicate 2", "result": 63, "unit": "%"}, {"measurement": "Population Membrane Permeable-Phenotype (%)", "setting": "HEK-293T; 48 h, replicate 2", "result": 7, "unit": "%"}, {"measurement": "Population Mitochondria Different-Phenotype (%)", "setting": "HEK-293T; 48 h, replicate 2", "result": 92, "unit": "%"}, {"measurement": "Population Mitotic Cells (%)", "setting": "HEK-293T; 48 h, replicate 2", "result": 0, "unit": "%"}, {"measurement": "Population Normal (%)", "setting": "HEK-293T; 48 h, replicate 2", "result": 36, "unit": "%"}, {"measurement": "Population Pyknosed Nuclei (%)", "setting": "HEK-293T; 48 h, replicate 2", "result": 28, "unit": "%"}, {"measurement": "Population Tubulin-Different-Phenotype (%)", "setting": "HEK-293T; 48 h, replicate 2", "result": 82, "unit": "%"}, {"measurement": "Total Cell Count", "setting": "HEK-293T; 48 h, replicate 2", "result": 296}]}
